Data as given in ChEMBL document CHEMBL2407075, “Sulphonamido-quinoxalines: search for anticancer agent” (Eur J Med Chem, 2013).

Key:
Assay type in all cases: functional
MDA-MB-231 [1] = assay: Growth inhibition of human MDA-MB-231 cells assessed as cell growth at 10^-4 M after 48 hrs by sulforhodamine B assay; conditions: MDA-MB-231, 48 h, read-out: Activity
[2] = Growth inhibition of human HCC2998 cells assessed as cell growth at 10^-6 M after 48 hrs by sulforhodamine B assay; conditions: HCC 2998, 48 h, read-out: Activity
Method in brief: (§1)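 Five-dose screen at NCI. Cells in RPMI 1640 with 5% FBS and 2 mM L-glutamine, seeded at 5000–40,000 cells/well and grown 24 h at 37 °C, 5% CO2 before dosing, with time-zero plates TCA-fixed. Drug diluted from DMSO stock to 0.01, 0.1, 1, 10 and 100 µM final, 48 h. Cells fixed with cold TCA (10% final), stained with 0.4% SRB and read at 515 nm. Percent growth from Tz, control and test absorbances; GI50, TGI and LC50 from dose-response curves.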

OVCAR-4 = assay: Growth inhibition of human OVCAR4 cells assessed as cell growth at 10^-4 M after 48 hrs by sulforhodamine B assay; conditions: OVCAR-4, 48 h, read-out: Activity
RPMI-8226 = assay: Growth inhibition of human RPMI8226 cells after 48 hrs by sulforhodamine B assay; conditions: RPMI-8226, 48 h; for CC50: read-out: LC50 (the source's name)
Method in brief: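 Leukemia suspension cells in RPMI 1640 with 5% FBS and 2 mM L-glutamine were plated at 5000–40,000 cells/well and grown 24 h. Five concentrations (0.01–100 µM) were given for 48 h at 37 °C. Settled cells were fixed with 80% TCA (16% final) and SRB-stained, read at 515 nm. GI50 came from dose–response curves against time-zero and control plates.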

SW-620 = assay: Growth inhibition of human SW620 cells assessed as cell growth at 10^-4 M after 48 hrs by sulforhodamine B assay; conditions: SW-620, 48 h, read-out: Activity
K562 [3] = assay: Growth inhibition of human K562 cells assessed as cell growth at 10^-8 M after 48 hrs by sulforhodamine B assay; conditions: K562, 48 h, read-out: Activity
MOLT-4 = assay: Growth inhibition of human MOLT4 cells assessed as cell growth at 10^-5 M after 48 hrs by sulforhodamine B assay; conditions: MOLT-4, 48 h, read-out: Activity
M14 = assay: Growth inhibition of human M14 cells assessed as cell growth at 10^-8 M after 48 hrs by sulforhodamine B assay; conditions: M14, 48 h, read-out: Activity
OVCAR-3 = assay: Growth inhibition of human OVCAR3 cells assessed as cell growth at 10^-8 M after 48 hrs by sulforhodamine B assay; conditions: OVCAR-3, 48 h, read-out: Activity
K562 [4] = assay: Growth inhibition of human K562 cells assessed as cell growth at 10^-4 M after 48 hrs by sulforhodamine B assay; conditions: K562, 48 h, read-out: Activity
OVCAR-5 = assay: Growth inhibition of human OVCAR5 cells assessed as cell growth at 10^-6 M after 48 hrs by sulforhodamine B assay; conditions: OVCAR-5, 48 h, read-out: Activity
HT-29 [5] = assay: Growth inhibition of human HT-29 cells assessed as cell growth at 10^-8 M after 48 hrs by sulforhodamine B assay; conditions: HT-29, 48 h, read-out: Activity; method in brief: as §1
T47D [6] = assay: Growth inhibition of human T47D cells after 48 hrs by sulforhodamine B assay; conditions: for CC50: read-out: LC50 (the source's name)
Method in brief: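 Five-dose NCI 60 screen at 0.01, 0.1, 1, 10 and 100 µM, 48 h exposure after 24 h preincubation, in RPMI 1640 with 5% FBS and 2 mM glutamine. Fixed with TCA (10% final for adherent cells, 16% for suspension cells), stained with SRB, A515 read. Percent growth uses time-zero (Tz), control and treated plates. GI50, TGI and LC50 are read from the dose-response curves.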

HT-29 [7] = assay: Growth inhibition of human HT-29 cells assessed as cell growth at 10^-7 M after 48 hrs by sulforhodamine B assay; conditions: HT-29, 48 h, read-out: Activity; method in brief: as §1
HCT-15 = assay: Growth inhibition of human HCT15 cells assessed as cell growth at 10^-8 M after 48 hrs by sulforhodamine B assay; conditions: HCT-15, 48 h, read-out: Activity; method in brief: as §1
SN12C [8] = assay: Growth inhibition of human SN12C cells assessed as cell growth at 10^-4 M after 48 hrs by sulforhodamine B assay; conditions: read-out: Activity
T47D [9] = assay: Growth inhibition of human T47D cells assessed as cell growth at 10^-5 M after 48 hrs by sulforhodamine B assay; conditions: read-out: Activity
SN12C [10] = assay: Growth inhibition of human SN12C cells assessed as cell growth at 10^-7 M after 48 hrs by sulforhodamine B assay; conditions: read-out: Activity
MDA-MB-231 [11] = assay: Growth inhibition of human MDA-MB-231 cells assessed as cell growth at 10^-7 M after 48 hrs by sulforhodamine B assay; conditions: MDA-MB-231, 48 h, read-out: Activity
MDA-MB-435 = assay: Growth inhibition of human MDA-MB-435 cells assessed as cell growth at 10^-7 M after 48 hrs by sulforhodamine B assay; conditions: MDA-MB-435, 48 h, read-out: Activity
TK-10 = assay: Growth inhibition of human TK10 cells assessed as cell growth at 10^-5 M after 48 hrs by sulforhodamine B assay; conditions: TK-10, 48 h, read-out: Activity
HT-29 [12] = assay: Growth inhibition of human HT-29 cells assessed as cell growth at 10^-6 M after 48 hrs by sulforhodamine B assay; conditions: HT-29, 48 h, read-out: Activity; method in brief: as §1
[13] = Growth inhibition of human Hs 578T cells assessed as cell growth at 10^-6 M after 48 hrs by sulforhodamine B assay; conditions: read-out: Activity; method in brief: as §1
LOX IMVI = assay: Growth inhibition of human LOXIMVI cells assessed as cell growth at 10^-8 M after 48 hrs by sulforhodamine B assay; conditions: read-out: Activity
SR = assay: Growth inhibition of human SR cells assessed as cell growth at 10^-4 M after 48 hrs by sulforhodamine B assay; conditions: read-out: Activity
SF-268 = assay: Growth inhibition of human SF268 cells assessed as cell growth at 10^-7 M after 48 hrs by sulforhodamine B assay; conditions: SF-268, 48 h, read-out: Activity
NCI-H522 = assay: Growth inhibition of human NCI-H522 cells assessed as cell growth at 10^-6 M after 48 hrs by sulforhodamine B assay; conditions: NCI-H522, 48 h, read-out: Activity
OVCAR-8 = assay: Growth inhibition of human OVCAR8 cells assessed as cell growth at 10^-8 M after 48 hrs by sulforhodamine B assay; conditions: OVCAR-8, 48 h, read-out: Activity
HOP-62 = assay: Growth inhibition of human HOP62 cells assessed as cell growth at 10^-8 M after 48 hrs by sulforhodamine B assay; conditions: HOP-62, 48 h, read-out: Activity; method in brief: as §1

For `O=S(=O)(Nc1ccc(Cl)cc1)c1ccc2nc(-c3ccccc3)c(-c3ccccc3)nc2c1`, the growth at 100 µM (MDA-MB-231 [1]) was 54%, the growth at 1 µM [2] was 102% and the growth at 100 µM (OVCAR-4) was 52%. The GI50 (RPMI-8226) was 1430 nM, the CC50 (RPMI-8226) was greater than 100000 nM and the growth at 100 µM (SW-620) was 70%. It also gave a growth at 0.01 µM (K562 [3]) of 98%, a growth at 10 µM (MOLT-4) of -39% and a growth at 0.01 µM (M14) of 95%. For the same compound, the growth at 0.01 µM (OVCAR-3) was 100%, the growth at 100 µM (K562 [4]) was 58% and the growth at 1 µM (OVCAR-5) was 90%. The growth at 0.01 µM (HT-29 [5]) was 100%, the GI50 (T47D [6]) was 1620 nM and the CC50 (T47D [6]) was greater than 100000 nM. It also gave a growth at 0.1 µM (HT-29 [7]) of 100%, a growth at 0.01 µM (HCT-15) of 100% and a growth at 100 µM (SN12C [8]) of 78%. It also gave a growth at 10 µM (T47D [9]) of -20%, a growth at 0.1 µM (SN12C [10]) of 96% and a growth at 0.1 µM (MDA-MB-231 [11]) of 101%. The growth at 0.1 µM (MDA-MB-435) was 92%, the growth at 10 µM (TK-10) was 9% and the growth at 1 µM (HT-29 [12]) was 85%. For the same compound, the growth at 1 µM [13] was 76%, the growth at 0.01 µM (LOX IMVI) was 99% and the growth at 100 µM (SR) was 50%. For the same compound, the growth at 0.1 µM (SF-268) was 98%, the growth at 1 µM (NCI-H522) was 88% and the growth at 0.01 µM (OVCAR-8) was 96%. The growth at 0.01 µM (HOP-62) was 96%.

For `O=S(=O)(Nc1ccccn1)c1ccc2nc(-c3ccccc3)c(-c3ccccc3)nc2c1`, the growth at 100 µM (MDA-MB-231 [1]) was 41%, the growth at 1 µM [2] was 100% and the growth at 100 µM (OVCAR-4) was 21%. For the same compound, the GI50 (RPMI-8226) was 1110 nM, the CC50 (RPMI-8226) was greater than 100000 nM and the growth at 100 µM (SW-620) was 59%. It also gave a growth at 0.01 µM (K562 [3]) of 105%, a growth at 10 µM (MOLT-4) of -29% and a growth at 0.01 µM (M14) of 96%. The growth at 0.01 µM (OVCAR-3) was 92%, the growth at 100 µM (K562 [4]) was 48% and the growth at 1 µM (OVCAR-5) was 104%. It also gave a growth at 0.01 µM (HT-29 [5]) of 102%, a GI50 (T47D [6]) of 1120 nM and a TGI (T47D [6]) of 5140 nM. It also gave a CC50 (T47D [6]) greater than 100000 nM, a growth at 0.1 µM (HT-29 [7]) of 97% and a growth at 0.01 µM (HCT-15) of 100%. The growth at 100 µM (SN12C [8]) was 64%, the growth at 10 µM (T47D [9]) was -22% and the growth at 0.1 µM (SN12C [10]) was 93%. It also gave a growth at 0.1 µM (MDA-MB-231 [11]) of 107%, a growth at 0.1 µM (MDA-MB-435) of 102% and a growth at 10 µM (TK-10) of 4%. It also gave a growth at 1 µM (HT-29 [12]) of 79%, a growth at 1 µM [13] of 65% and a growth at 0.01 µM (LOX IMVI) of 97%. For the same compound, the growth at 100 µM (SR) was 18%, the growth at 0.1 µM (SF-268) was 91% and the growth at 1 µM (NCI-H522) was 74%. The growth at 0.01 µM (OVCAR-8) was 100% and the growth at 0.01 µM (HOP-62) was 96%.
